# Measured values from different studies.
# Target: Protein kinase C epsilon type (PRKCE, Homo sapiens, UniProt Q02156)
SMILES,assay,conditions,quantity,result
CCN(CC)CCNC(=O)c1c(C)[nH]c(/C=C2\C(=O)Nc3ccc(F)cc32)c1C,"enzyme activity, inhibitor",10 µM,inhibition,21%
Cc1ccc(C(=O)NCc2ccsc2)cc1C#Cc1cn(C(C)C)c2ncnc(N)c12,"enzyme activity, inhibitor",1 µM,activity vs control,104%
O=C1Nc2ccc(Cl)cc2C1=Cc1cc(Cl)c(O)c(Cl)c1,cell-free assay,0.5 µM,remaining signal,100%
COc1cc(Cl)c(C(=O)N[C@@H](CN[C@H]2CC[C@@H](N)CC2)Cc2ccc(C#N)cc2)cc1-c1ccc(CN[C@H](C)c2ccc(C)cc2)o1,"enzyme activity, inhibitor",1 µM,remaining activity,85%
CNC(=O)c1cc(Oc2ccc(NC(=O)Nc3ccc(Cl)c(C(F)(F)F)c3)cc2)ccn1,cell-free assay,0.5 µM,remaining signal,96.4%
Nc1ncnc2occ(-c3ccc(NC(=O)Nc4cc(C(F)(F)F)ccc4F)cc3)c12,cell-free assay,20 µM,remaining signal,50%
Cc1nc(N2CC[C@@H](O)C2)ncc1-c1cc(C(F)(F)F)cc2[nH]ncc12,"cell-free assay, competition with immobilised ligand",1 µM,remaining binding,88%
CS(=O)(=O)Nc1cccc(-c2csc(NC(=O)CSc3nc4nccnc4c(=O)n3CCc3ccccc3)n2)c1,"enzyme activity, inhibitor",10 µM,inhibition,-9%
C=CC(=O)Nc1cc(Nc2nccc(Nc3cc(Cl)c(F)cc3C(C)(C)O)n2)c(OC)cc1N1CC[C@@H](N(C)C)C1,"enzyme activity, inhibitor",1 µM,inhibition,2%
O=C(Nc1cccnn1)N1CC(C/C=C/c2cncc(Oc3ccc(C(F)(F)F)cn3)n2)C1,"cell-free assay, competition with immobilised ligand",1 µM,remaining binding,100%
O=C(Nc1nccs1)C(c1cc(F)ccc1O)N1Cc2ccccc2C1=O (centres unmarked),"enzyme activity, inhibitor",1 µM,inhibition,14%
O=C(O)c1cc(-c2ccc(C3CCNCC3)cc2)c2ccc(-c3ccc(C(F)(F)F)cc3)cc2c1,"cell-free assay, competition with immobilised ligand",1 µM,remaining binding,100%
Cn1cncc1C1=CN(c2ncnc3[nH]cnc23)CCS1,"enzyme activity, inhibitor, radiometric",2 µM,inhibition,92.7%
Nc1cnc(N2CCc3cc(S(=O)(=O)Nc4c(F)cc(Cl)cc4F)cc(N4CCCC4=O)c32)nc1,"cell-free assay, competition with immobilised ligand",1 µM,remaining binding,100%
O=C1NC(=O)c2cc(Nc3ccc(F)cc3)c(Nc3ccc(F)cc3)cc21,cell-free assay,0.5 µM,remaining signal,97.8%
CCCCN(CCCC)C(=O)CN1C[C@@H](c2cc(OC)c3c(c2)OCO3)[C@H](C(=O)O)[C@H]1CC(C)(C)CCC,"cell-free assay, competition with immobilised ligand",1 µM,remaining binding,100%
COc1cc2ncnc(Nc3ccc(Oc4ccccc4)cc3C)c2cc1OC,"enzyme activity, inhibitor",1 µM,inhibition,0%
